This is an account of results in ChEMBL document CHEMBL2169854, “New insight into the central benzodiazepine receptor-ligand interactions: design, synthesis, biological evaluation, and molecular modeling of 3-substituted 6-phenyl-4H-imidazo[1,5-a][1,4]benzodiazepines and related compounds” (J Med Chem, 2011).

The source made the active and inactive calls. No cut-off for these calls is given here.

For assay [1], the target named is T1, GABA-A receptor; alpha-1/beta-2/gamma-2 (Homo sapiens) (UniProt P14867+P47870+P18507). Kind of assay: Antagonist at human recombinant GABA-A alpha1beta2gamma2L receptor expressed in Xenopus laevis oocytes assessed as blockade of diazepam-induced potentiation of GABA-induced chloride current at 10 uM incubated 60 seconds before addition of GABA measured after 30 seconds at holding potential -70 mV by two-microelectrode voltage clamp technique. The assay is classed as functional, cell-based. Particulars: Oocyte. A digest of the protocol:
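Oocytes expressing human α1β2γ2L, α2β1γ2L or α5β2γ2L receptors were clamped at −70 mV. Compound at 10 μM was tested against the enhancement of the GABA EC10 response by 1.0 μM diazepam, with 60 s preapplication and 30 s coapplication. The response was expressed as percent potentiation, from 2–3 oocytes.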

Assay [2] addresses T2, GABA A receptor alpha-2/beta-2/gamma-2 (Homo sapiens, UniProt P18507+P47869+P47870).
T2 sequence (P47870 whole entry): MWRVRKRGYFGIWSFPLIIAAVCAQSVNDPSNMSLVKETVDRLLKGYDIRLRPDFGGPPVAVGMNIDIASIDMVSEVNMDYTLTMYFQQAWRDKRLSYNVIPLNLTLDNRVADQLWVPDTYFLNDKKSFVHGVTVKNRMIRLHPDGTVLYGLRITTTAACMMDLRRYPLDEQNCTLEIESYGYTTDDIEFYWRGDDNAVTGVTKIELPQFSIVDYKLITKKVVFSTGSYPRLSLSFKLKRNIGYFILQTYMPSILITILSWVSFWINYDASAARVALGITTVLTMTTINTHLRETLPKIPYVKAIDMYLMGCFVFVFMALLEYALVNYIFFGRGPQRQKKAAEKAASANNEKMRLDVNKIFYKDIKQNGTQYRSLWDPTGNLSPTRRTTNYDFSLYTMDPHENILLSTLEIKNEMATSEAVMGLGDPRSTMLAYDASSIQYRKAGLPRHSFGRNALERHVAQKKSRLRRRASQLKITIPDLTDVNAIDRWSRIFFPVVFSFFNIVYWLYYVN
T2 sequence (P18507 whole entry): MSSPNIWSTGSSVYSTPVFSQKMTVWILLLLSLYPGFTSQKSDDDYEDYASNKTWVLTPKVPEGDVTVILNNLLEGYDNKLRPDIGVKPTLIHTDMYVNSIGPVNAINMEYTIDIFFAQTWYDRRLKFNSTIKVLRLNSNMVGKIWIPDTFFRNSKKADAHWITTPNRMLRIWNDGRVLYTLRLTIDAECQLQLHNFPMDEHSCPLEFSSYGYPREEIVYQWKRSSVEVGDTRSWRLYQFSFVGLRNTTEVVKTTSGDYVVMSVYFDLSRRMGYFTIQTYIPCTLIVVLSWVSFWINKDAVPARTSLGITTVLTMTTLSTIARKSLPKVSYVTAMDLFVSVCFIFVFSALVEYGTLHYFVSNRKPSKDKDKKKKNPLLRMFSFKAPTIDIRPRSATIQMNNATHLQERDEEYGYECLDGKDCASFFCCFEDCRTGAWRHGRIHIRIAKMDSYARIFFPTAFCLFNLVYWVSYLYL
T2 sequence (P47869 whole entry): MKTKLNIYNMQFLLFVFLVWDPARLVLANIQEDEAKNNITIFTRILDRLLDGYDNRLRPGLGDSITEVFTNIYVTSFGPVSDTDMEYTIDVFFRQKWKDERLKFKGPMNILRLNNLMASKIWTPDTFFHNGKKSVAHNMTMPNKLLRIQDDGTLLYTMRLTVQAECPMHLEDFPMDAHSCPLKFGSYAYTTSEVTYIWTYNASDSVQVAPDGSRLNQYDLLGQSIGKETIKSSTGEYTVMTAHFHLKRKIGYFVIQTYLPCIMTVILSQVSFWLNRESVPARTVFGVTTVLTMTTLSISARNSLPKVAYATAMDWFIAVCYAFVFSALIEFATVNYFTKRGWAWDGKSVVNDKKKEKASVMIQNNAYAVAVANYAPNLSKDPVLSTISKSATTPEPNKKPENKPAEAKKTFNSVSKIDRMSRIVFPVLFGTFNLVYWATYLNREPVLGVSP
Kind of assay: Displacement of [3H]flumazenil from human recombinant GABA-A alpha2beta2gamma2L receptor expressed in HEK293 cells. The assay is classed as cell-based. The gist of the method: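 Membranes came from stably transfected HEK293 lines expressing α2β2γ2 or α5β3γ2, grown in MEM/EBSS with 10% FCS at 37 C, and were resuspended in 10 mM potassium phosphate pH 7.4 with 100 mM KCl. […] At least six concentrations were tested, DMSO ≤1%. Ki was obtained by Cheng–Prusoff from n = 3 experiments run in triplicate.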

A further assay is filed under the species Homo sapiens. Kind of assay: Ratio of Ki for central benzodiazepine receptor in human cortical membrane to Ki for central benzodiazepine receptor in human cortical membrane in presence of 50 uM GABA. The assay is classed as cell membranes.
The test system of assay [3] is Oocyte. Kind of assay: Modulation of human recombinant GABA-A alpha5beta2gamma2L receptor expressed in Xenopus laevis oocytes assessed as effect on GABA-induced chloride current at 10 uM incubated 60 seconds before addition of GABA measured after 30 seconds at holding potential -70 mV by two-microelectrode voltage clamp technique relative to control. The assay is classed as cell-based.

Assay [4] can be described thus: Displacement of [3H]flumazenil from central benzodiazepine receptor in human cortical membrane after 90 mins by beta liquid scintillation counting. The assay is classed as cell membranes.
In assay [5] the target is T1, GABA-A receptor; alpha-1/beta-2/gamma-2 (Homo sapiens). Kind of assay: Modulation of human recombinant GABA-A alpha1beta2gamma2L receptor expressed in Xenopus laevis oocytes assessed as effect on GABA-induced chloride current at 10 uM incubated 60 seconds before addition of GABA measured after 30 seconds at holding potential -70 mV by two-microelectrode voltage clamp technique relative to control. The assay is classed as cell-based. The conditions noted are these: Oocyte.

Assay [6] concerns the target T3, GABA A receptor alpha-1/beta-1/gamma-2 (Homo sapiens) (UniProt P14867+P18507+P18505). Kind of assay: Modulation of human recombinant GABA-A alpha1beta1gamma2L receptor expressed in Xenopus laevis oocytes assessed as effect on GABA-induced chloride current at 1 uM incubated 60 seconds before addition of GABA measured after 30 seconds at holding potential -70 mV by two-microelectrode voltage clamp technique relative to control. The assay is classed as cell-based. Particulars: Oocyte.

The nature of assay [7]: Displacement of [3H]flumazenil from central benzodiazepine receptor in bovine cortical membrane after 90 mins by beta liquid scintillation counting. The assay is classed as cell membranes, Bos taurus. The gist of the method:
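At least six concentrations spanning 3 log units were tested in 2% DMSO. Ki was obtained by Cheng–Prusoff (Kd 0.85 nM bovine, 0.91 nM human), mean of three determinations.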

Assay [8] has as its system Oocyte. Kind of assay: Modulation of human recombinant GABA-A alpha5beta2gamma2L receptor expressed in Xenopus laevis oocytes assessed as effect on GABA-induced chloride current at 1 uM incubated 60 seconds before addition of GABA measured after 30 seconds at holding potential -70 mV by two-microelectrode voltage clamp technique relative to control. The assay is classed as cell-based.

Assay [9] concerns the target T3, GABA A receptor alpha-1/beta-1/gamma-2 (Homo sapiens). Kind of assay: Modulation of human recombinant GABA-A alpha1beta1gamma2L receptor expressed in Xenopus laevis oocytes assessed as effect on GABA-induced chloride current at 10 uM incubated 60 seconds before addition of GABA measured after 30 seconds at holding potential -70 mV by two-microelectrode voltage clamp technique relative to control. The assay is classed as cell-based. Particulars: Oocyte.

Assay [10] addresses T1, GABA-A receptor; alpha-1/beta-2/gamma-2 (Homo sapiens). Kind of assay: Modulation of human recombinant GABA-A alpha1beta2gamma2L receptor expressed in Xenopus laevis oocytes assessed as effect on GABA-induced chloride current at 1 uM incubated 60 seconds before addition of GABA measured after 30 seconds at holding potential -70 mV by two-microelectrode voltage clamp technique relative to control. Particulars: Oocyte. The assay is classed as cell-based.

In the case of `CCOC(=O)c1ncn2c1CN=C(c1ccc(C)cc1)c1ccccc1-2`, in assay [1], the outcome was Active. Besides, the inhibition constant Ki in assay [2] is 105 nM; in [4], 18.5 nM; in [7], 11.4 nM. Further, the Ratio Ki in the assay listed under Homo sapiens came to 1.1. Moreover, the Activity in the assay with Oocyte [3] is -22%; in assay [5], -4%; in assay [6], 0%; with Oocyte [8] it was -4%; in assay [9] it was 8.3%; in [10], 8%.

`CCOC(=O)c1ncn2c1CN=C(c1ccc(F)cc1)c1cc(F)ccc1-2`: the outcome in assay [1] was Active. Besides, the figures for the inhibition constant Ki in [2], in [4] and in [7] were 60 nM, 22.3 nM and 10.9 nM, respectively. Besides, the Ratio Ki in the assay filed under Homo sapiens stood at 1.05. For the same compound, the Activity in the assay with Oocyte [3] was -16%; in assay [5], 12%; in assay [6], -7.5%; in the assay with Oocyte [8], -1%; in assay [9], 6.5%; in [10] it was -13%.
